# Measured values of several laboratories.
# Compare with care: the assays were run in different laboratories.
# Target: Homeodomain-interacting protein kinase 4 (HIPK4, Homo sapiens, UniProt Q8NE63)
# Residues used in one study (Q8NE63 1-616): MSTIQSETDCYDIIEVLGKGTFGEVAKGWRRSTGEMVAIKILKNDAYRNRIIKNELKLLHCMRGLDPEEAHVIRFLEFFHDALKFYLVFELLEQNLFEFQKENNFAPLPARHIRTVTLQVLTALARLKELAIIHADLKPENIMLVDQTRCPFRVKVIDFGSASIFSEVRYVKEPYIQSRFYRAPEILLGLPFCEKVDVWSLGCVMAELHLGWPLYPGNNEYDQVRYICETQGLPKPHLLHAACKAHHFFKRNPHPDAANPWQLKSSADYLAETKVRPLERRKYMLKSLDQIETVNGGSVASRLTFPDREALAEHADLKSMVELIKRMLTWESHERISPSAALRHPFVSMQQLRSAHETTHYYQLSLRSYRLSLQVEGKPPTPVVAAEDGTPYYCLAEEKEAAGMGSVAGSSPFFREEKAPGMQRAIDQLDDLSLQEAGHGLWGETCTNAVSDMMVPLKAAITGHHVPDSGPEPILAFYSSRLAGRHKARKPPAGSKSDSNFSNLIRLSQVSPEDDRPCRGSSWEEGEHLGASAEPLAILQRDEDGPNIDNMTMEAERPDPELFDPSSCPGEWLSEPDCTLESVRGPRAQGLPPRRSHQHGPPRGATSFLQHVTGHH
SMILES,test,conditions,quantity,value
O=c1[nH]c2ccccc2n1C1CCN(Cc2ccc(-c3[nH]c4cc5ncnc5cc4nc3-c3ccccc3)cc2)CC1,cell-free assay,0.5 µM,remaining signal,99.3%
Cn1cc(-c2cccc(N3CCc4c(sc5c4CC(C)(C)C5)C3=O)c2CO)cc(Nc2ccncn2)c1=O,"enzyme activity, inhibitor",1 µM,inhibition,11%
Cn1cncc1[C@](O)(COc1ccc(C#N)cc1-c1ccc(OC(F)(F)F)cc1)c1ccc(C#N)cc1,"cell-free assay, competition with immobilised ligand",1 µM,remaining binding,86%
CC(C)(C)c1cc(C=C(C#N)C#N)cc(Br)c1O,"enzyme activity, inhibitor",0.5 µM,remaining activity,103%
Nc1ncc(-c2nc(N3CCOCC3)nc(N3CCOCC3)n2)c(C(F)F)n1,"binding, competition with immobilised ligand",10 µM,remaining binding,100%
Cn1cc(-c2cc(F)cc(N3CCn4c(cc5c4CCCC5)C3=O)c2CO)cc(Nc2ccc(N3CCN(C4COC4)CC3)cn2)c1=O,"enzyme activity, inhibitor",0.1 µM,inhibition,11%
COc1ncccc1-c1cnn2ccc(N3CCN(C(=O)OC(C)C)CC3)nc12,"binding, competition with immobilised ligand",1 µM,remaining binding,99%
Cc1nn(C)cc1-c1nc2c(N3CCN(Cc4ccc(Cl)cc4)CC3)c(Cl)cnc2[nH]1,"binding, competition with immobilised ligand",1 µM,remaining binding,85%
